Screening results from PubChem BioAssay.
Sampled rows, rich in hits. Any-hit rate of the full collection: about 9.4%.
Mdm2 MdmX PPI = disrupts the human Mdm2-MdmX interaction; SaOS-2 split-luciferase Mdm2/MdmX complementation, luminescence; inhibition, % at 8 µM; 3% of 330,000 active; AID 485346;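 active = inhibition of at least 50% at 8 µM in the primary screen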
Target sequence (O15151 whole entry, looked up): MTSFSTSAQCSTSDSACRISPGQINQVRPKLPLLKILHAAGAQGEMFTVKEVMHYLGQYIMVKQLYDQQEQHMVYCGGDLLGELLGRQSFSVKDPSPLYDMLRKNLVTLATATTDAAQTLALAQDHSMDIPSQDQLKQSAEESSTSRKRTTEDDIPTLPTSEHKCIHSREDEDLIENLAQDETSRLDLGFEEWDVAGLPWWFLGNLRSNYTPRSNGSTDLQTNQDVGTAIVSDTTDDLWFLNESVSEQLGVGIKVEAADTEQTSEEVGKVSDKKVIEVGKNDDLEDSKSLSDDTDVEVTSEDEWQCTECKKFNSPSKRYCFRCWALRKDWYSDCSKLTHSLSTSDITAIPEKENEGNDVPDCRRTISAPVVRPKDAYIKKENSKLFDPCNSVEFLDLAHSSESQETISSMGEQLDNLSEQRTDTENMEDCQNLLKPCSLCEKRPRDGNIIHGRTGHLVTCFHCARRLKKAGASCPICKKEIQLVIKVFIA
Target sequence (Q00987 whole entry, looked up): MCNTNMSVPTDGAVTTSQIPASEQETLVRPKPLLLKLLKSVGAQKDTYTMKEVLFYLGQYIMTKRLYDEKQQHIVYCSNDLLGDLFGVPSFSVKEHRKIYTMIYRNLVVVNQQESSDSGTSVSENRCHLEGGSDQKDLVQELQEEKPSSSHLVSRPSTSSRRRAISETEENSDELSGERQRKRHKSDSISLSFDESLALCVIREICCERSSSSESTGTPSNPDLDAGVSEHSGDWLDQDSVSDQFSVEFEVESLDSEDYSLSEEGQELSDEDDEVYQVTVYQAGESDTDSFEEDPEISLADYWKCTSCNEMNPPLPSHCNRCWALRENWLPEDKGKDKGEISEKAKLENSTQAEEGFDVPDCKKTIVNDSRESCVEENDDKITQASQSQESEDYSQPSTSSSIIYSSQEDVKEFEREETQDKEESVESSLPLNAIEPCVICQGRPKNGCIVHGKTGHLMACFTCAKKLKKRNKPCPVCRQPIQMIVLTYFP
SKKanGAS inh = blocks kanamycin growth of S. pyogenes SKKanGAS strain; BacTiter-Glo, 6 h; inhibition, % at 7.5 µM; 1.3% of 300,000 active; AID 1662;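 active = mean replicate score, as percent of positive control median, at least 50; inconclusive = mean below 50 but one replicate at or above 50; inactive = mean and every replicate below 50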;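 also: strain carries kanamycin resistance gene driven by streptokinase promoter and grows in 40 µg/ml kanamycin; loss of luminescence reflects streptokinase promoter inhibition or plain growth inhibition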
CSC inhib = cancer stem cell inhibition; 1.1% of 300,000 active; cancer stem cell-like cells viability, luminescence; inhibition, % at 7.5 µM; in the data active = inhibition above about 75%; inconclusive = no clear call, values can overlap the other calls; tested in HMLE shEcad cells
L major viab = inhibitors of Leishmania major promastigote growth | Leishmania major promastigotes, resazurin fluorescence viability | inhibition, % at 10 µM | 9% of 200,000 active | AID 1063; in the data active = inhibition above about 50%;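 also: promastigotes grown with compound for 44 hours at 28 °C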
Beta cell apopt = beta cell apoptosis inhibition | INS-1E cytokine-induced death, ATP luminescence, 48 h; percent of positive-control rescue, neutral wells zero | protection from apoptosis, % (test concentration not listed) | 0.8% of 300,000 active | AID 435005;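 active = Every replicate reaches about 75%, or at least half do and their mean reaches it too, limit read from the data; inconclusive = At least half of replicates reach the limit but their mean does not; inactive = Under half of replicates reach the limit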;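 also: higher means more ATP so stronger rescue from cytokine killing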
T cruzi inh = blocks replication of Trypanosoma cruzi; 1.4% of 300,000 active; T. cruzi beta-gal in NIH3T3, luminescence, 90 h; inhibition, % (test concentration not listed);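 active = mean inhibition across valid replicates above about 55%, limit read from the data; inconclusive = mean below that limit but half or more replicates reach it; inactive = mean below it, under half of replicates reach it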;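 also: signal also drops with host cell toxicity which is not excluded here; higher percent means less beta-gal luminescence so fewer parasites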
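assay system = mouse NIH/3T3 fibroblasts infected with β-gal-expressing T. cruzi Tulahuen C4 | input = 5,000 NIH/3T3 host cells per well | buffer or medium = DMEM plus 2% FBS | timing = 3 h host attachment, then at least 90 h co-culture | measured by = GalScreen luminescence, 60 min | evaluation = luminescence reflecting intracellular parasite burden, expressed as percent inhibition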
Large screens that a line does not name were inactive.

CC1CCN(C2=NC(=O)/C(=C/c3cn(-c4ccccc4)nc3-c3cccc(S(=O)(=O)N(C)C)c3)S2)CC1	L major viab 80
Cc1nc2ccc(NC(=O)Cc3ccccc3F)cc2s1	none
O=C(N/N=C/c1cccs1)c1cc(-c2ccc3ccccc3c2)n[nH]1	none
O=C(Nc1ccc2c(c1)CCC2)c1cccc(F)c1	L major viab 83 (no result: Beta cell apopt)
COc1cc(C(=O)NCC(c2cccnc2)N2CCN(C)CC2)cc(OC)c1OC (stereo unspecified)	none
CCCc1[nH][nH]c(=O)c1C(c1ccc(Br)cc1)C(C#N)C#N (stereo unspecified)	L major viab 50
Cc1ccc(NC(=O)C2CC(=O)N(CCc3ccccc3)C2)c(C)c1 (stereo unspecified)	none
Cc1c(Cl)cccc1NC(=O)CSc1sc2c(O)cc(=O)[nH]c2c1C#N	none (no result: L major viab)
Cc1onc(-c2ccccc2Cl)c1C(=O)N1CCCCC1C (stereo unspecified)	none (no result: L major viab)
O=C(Nc1ccc(Cl)cc1)Nc1nc(-c2ccccc2O)cs1	SKKanGAS inh 61, Beta cell apopt 109 (no result: L major viab)
COc1cccc(CNC(=O)CCC2CCCN(c3cc(C)nc(N)n3)C2)c1 (stereo unspecified)	none
CC(C(=O)NC(C)(C)C)N(Cc1cccs1)C(=O)CCN1CCc2ccccc21 (stereo unspecified)	none
COc1ccc(C(c2nnnn2C2CCCCC2)N2CCN(c3ccccc3)CC2)cc1 (stereo unspecified)	L major viab 84 (no result: Mdm2 MdmX PPI, SKKanGAS inh, CSC inhib, Beta cell apopt, T cruzi inh)
COc1ccc(/C=C/C(=O)Nc2cccc(F)c2)cc1S(=O)(=O)N1CCOCC1	L major viab 50
O=C(Nc1ccccc1)c1ccccc1Oc1ccc(C(F)(F)F)cc1[N+](=O)[O-]	none
O=C(COc1ccc(Br)cc1CNCCCN1CCOCC1)Nc1ccccc1	L major viab 91
CC(=O)NC(Cc1cccc(C)c1)C(=O)NC1CCN(C(=O)NCc2ccccc2)CC1 (stereo unspecified)	none (no result: CSC inhib, L major viab, Beta cell apopt)
Cc1ccc(S(=O)(=O)NCCC(=O)N2CCC(C(N)=O)CC2)cc1C	none (no result: L major viab)
CCCCCCCN1C(Nc2ccccc2)=NC[C@@H]1CC(C)C	none (no result: L major viab)
O=C(Nc1ccc(-c2csc(Nc3ccccc3)n2)cc1)c1ccccc1	none (no result: L major viab)
CCN(CC(=O)NCc1ccc(Cl)cc1)C(=O)c1cc(S(=O)(=O)N2CCOCC2)ccc1C	none (no result: SKKanGAS inh, L major viab, T cruzi inh)
O=C(CSc1ncnc2c1cnn2-c1ccc(Cl)cc1)NCc1ccc2c(c1)OCO2	L major viab 52
CC(=O)N1N=C(c2cccc([N+](=O)[O-])c2)OC1c1ccc(Br)cc1 (stereo unspecified)	none (no result: L major viab)
O=[N+]([O-])c1cccc(/C=C/c2nc3ccc([N+](=O)[O-])cc3[nH]2)c1	L major viab 55
CCS(=O)(=O)c1nc(S(=O)(=O)c2ccc(C)cc2)c(NCCN2CCOCC2)s1	SKKanGAS inh 54 (no result: L major viab)
O=c1c2ccccc2n2c(-c3ccc(F)cc3)nnc2n1Cc1ccccc1	L major viab 56.1
O=C(/C=C/c1ccco1)NC(=S)NNC(=O)c1ccco1	L major viab 94
COc1ccc(/C=N/n2c(C)nc3c([nH]c4ccccc43)c2=O)cc1CN1CCCC(C)(C)C1	SKKanGAS inh 70 (no result: L major viab)
COc1ccccc1-c1nnn(C/C(N)=N/O)n1	L major viab 72
Cc1cccc(C)c1NC(=O)CSc1nnc(C)n1CC1CCCO1 (stereo unspecified)	none
O=C(COC(=O)c1cccc(C(F)(F)F)c1)NCc1ccccc1	none
C#CCOCCOCCOCCNc1nc(N2CCN(C(=O)CCCCCCCCCCNC(=O)[C@H](CO)n3cc(CCCCCN)nn3)CC2)nc(N2CCN(C(=O)CCCCCCCCCCNC(=O)[C@H](CCCN=C(N)N)n3cc(C[C@@H](C)CC)nn3)CC2)n1	Beta cell apopt 89 (no result: SKKanGAS inh, L major viab, T cruzi inh)
COc1ccc(OCc2nnc(SCC(=O)Nc3ccccc3C#N)o2)cc1	none (no result: L major viab)
O=[N+]([O-])c1ccc(/C=N/Nc2nc(-c3ccccc3)c3cc(Br)ccc3n2)o1	SKKanGAS inh 95, L major viab 93, T cruzi inh inconclusive
N#CC1(Cc2ccccc2)c2ccccc2C=CN1C(=O)c1ccccc1 (stereo unspecified)	L major viab 82
COc1ccc(C(=O)NCCS(=O)(=O)NC(C)c2ccccc2)cc1 (stereo unspecified)	none (no result: CSC inhib, L major viab)
O=C(NC1CCN(C(=O)Nc2ccc(F)cc2)CC1)c1ccc(F)cc1	none (no result: L major viab)
CC(C)c1cccc(C(C)C)c1NC(=O)Cn1c(=O)cnc2ccccc21	L major viab 92
C/C(=N\NC(=O)c1ccc(N)cc1)C1CC1	none (no result: L major viab)
O=C(C1CCC1)N1CCc2cc(S(=O)(=O)Nc3ccc4c(c3)OCCO4)ccc21	Beta cell apopt 79
O=C1CCCC2=C1C(c1ccccc1)C1C(=O)c3ccccc3C1=N2 (stereo unspecified)	L major viab 62.2, Beta cell apopt inconclusive
O=C(Nc1ccc2c(c1)OCO2)c1noc2c1CCCC2	none (no result: L major viab)
CCOc1cc(/C=C/C(=O)OCC(=O)NCC2CCCO2)cc(Cl)c1OC (stereo unspecified)	none (no result: SKKanGAS inh, L major viab, T cruzi inh)
N#CC1(Cc2ccc([N+](=O)[O-])cc2)c2ccccc2C=CN1C(=O)c1ccccc1 (stereo unspecified)	L major viab 51
CN(CC(=O)NC1CCN(Cc2ccccc2)CC1)S(=O)(=O)c1ccc(Br)s1	none (no result: L major viab)
COc1ccc(NS(=O)(=O)c2cc(OCC(N)=O)c(C)cc2Cl)cc1	L major viab 76
CCNc1nc(N)nc(Oc2ccc(OCCOc3ccc(Cl)cc3Cl)nn2)n1	L major viab 98, T cruzi inh 66
CCN(CC)C(=O)CSc1nc2c(sc(=S)n2CC)c(=O)n1-c1ccccc1	L major viab 59
Cc1cc(SCC(=O)N/N=C/c2ccc(O)c(O)c2O)c(C)cc1Br	SKKanGAS inh 69
CN(C(=O)COC(=O)/C=C/c1cccs1)c1c(N)n(Cc2ccccc2)c(=O)[nH]c1=O	none (no result: L major viab)
N#CC1(NC(=O)COC(=O)c2cc(O)c3ccccc3c2O)CCCCC1	CSC inhib 89.5 (no result: L major viab)
Cc1noc(C)c1NC(=O)N(C)C[C@H]1Oc2ccc(NC(=O)C3CC3)cc2C(=O)N([C@H](C)CO)C[C@@H]1C	none (no result: SKKanGAS inh, L major viab, T cruzi inh)
COc1ccc(C(c2nnnn2Cc2ccccc2)N2CCN(c3nc4ccccc4s3)CC2)cc1 (stereo unspecified)	L major viab 100.1, T cruzi inh 64.0
COCc1nnc(NC(=O)c2ccc(S(=O)(=O)N(C)Cc3ccccc3)cc2)o1	none (no result: L major viab)
CCN(CC)S(=O)(=O)c1ccc(OC)c(NC(=O)CSc2cc(Cl)ccc2Cl)c1	L major viab 98
Cc1cc(C)c(C)c(OCCCOc2cccc3cccnc23)c1	SKKanGAS inh 61
CCCNC(=O)Cn1c(=O)cnc2ccccc21	none (no result: CSC inhib, Beta cell apopt)
CCCCNC(=S)Nc1ccc(Cl)cc1	none
Nc1n[nH]c(N)c1N=Nc1cccc(C(F)(F)F)c1	none (no result: L major viab)
O=C(NCc1ccccc1)C(=O)Nc1nc(C23CC4CC(CC(C4)C2)C3)cs1	SKKanGAS inh 102
CCCn1c(=O)c(C(=O)NNS(=O)(=O)c2ccc(Cl)cc2)c(O)c2ccccc21	SKKanGAS inh 95.8, CSC inhib 85.9
O=C(Nc1ccccc1C(=O)N1CCCCCC1)c1cccc([N+](=O)[O-])c1	none (no result: L major viab)
CC(=O)c1cccc(NC(=O)N2CCCC2C(=O)Nc2ccc3c(c2)OCO3)c1 (stereo unspecified)	none
